Assay: Toxicity liver stage against HepG2, at 10uM
Type: cell-based
Parameters: test concentration 10 uM, cell line HepG2-A16-CD81EGFP
Conditions: human, HepG2-A16-CD81EGFP cells; read-out: INHIBITION
Outline: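 Uninfected HepG2-A16-CD81EGFP cells, 3 × 10^3 per well, 1536-well, plated on prespotted compound at 10 μM final, parasite-free screening media added to match infected plates; puromycin 10 μM positive, DMSO 0.5% negative; run in parallel with 48 h PbLuc assay at 37 °C, 5% CO2; viability by CellTiter-Glo luminescence, normalized to controls.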

SMILES | cytotoxicity at 10 µM
O=C(NCCCn1cccn1)C1CCC(=O)N(Cc2ccccc2F)C1 (stereo unspecified) | -3.75%
CC(O)CNCc1ccccc1C(F)(F)F (stereo unspecified) | -3.3%
CCOC(=O)CCC(=O)NC(C)c1ccc(NC(=O)CC)cc1 (stereo unspecified) | 0.097%
CC(C)CCNC(=O)Cc1cnc(-n2cccc2)s1 | -2.49%
CC(C)(C)C1SCC(=O)Nc2c1c(O)nn2C1CCCCC1 (stereo unspecified) | -16.7%
Cc1ccc(NC(=O)Nc2cnc(N3CCN(C)CC3)nc2)cc1 | -15.4%
CC(C)(C)C(=O)N1CC[C@@H]2[C@H](CC1)N(S(C)(=O)=O)CCS2(=O)=O | 0.64%
Cc1cccc(CN2C(=O)CCC23CCN(Cc2nccn2C)CC3)n1 | 5.47%
Cc1c(C)n(CC(O)CN2CCC(C)CC2)c2c(Cl)cccc12 (stereo unspecified) | -5.12%
CCOC(=O)c1cn(CC(O)c2ccccc2OC)nn1 (stereo unspecified) | -4.06%
O=C(c1cnc2ccc(F)cc2c1NCc1ccco1)N1CCCC1 | -54.5%
COC1CC2(CCN(Cc3ccc4c(c3)OCO4)CC2)C1 | 3.07%
O=C1CC(c2ccccc2)C2(CCN(Cc3ccccn3)CC2)N1 (stereo unspecified) | 3.91%
Cc1nn(C)c(C)c1-c1ccc(=O)n(C(C)C(=O)NC2CC2)n1 (stereo unspecified) | 0.0475%
CCC1CCCCN1C(=O)Cn1nc(-c2cc(C)oc2C)cc(N)c1=O (stereo unspecified) | 2.44%
CC(=O)N1CCC(c2n[nH]cc2-c2ccnc(N)c2)C1 (stereo unspecified) | 0.355%
CCn1cc(S(=O)(=O)NCC2(N3CCOCC3)CCCCC2)c(C)n1 | -27.5%
CN(C)c1ncccc1CN1CCOC(C(=O)Nc2ccccc2)C1 (stereo unspecified) | -29.7%
Cc1ccc(CN2CC[C@H](O)[C@@H](n3ccc(=O)[nH]c3=O)CC2)cc1 | -22.8%
CC(C)N1CCCC(CCCc2ccccn2)(C(=O)O)C1 (stereo unspecified) | 2.6%
CC(C)NC(=O)N1CCN(c2ccc(Cl)nn2)C(=O)C1 | 5.01%
O=C(c1cccnc1)N1CCC2(CNS(=O)(=O)c3cnccc3O2)C1 (stereo unspecified) | 15.7%
COc1ccc(CCNC(=O)NCc2cccc(C(N)=O)c2)cc1OC | 11.8%

SMILES | cytotoxicity at 10 µM
Cc1[nH]nc2ncc(C(=O)N3CCCC3c3noc(C(C)C)n3)cc12 (stereo unspecified) | 8.38%
COc1ccc(CCC2CCCCN2)cc1OC (stereo unspecified) | 12.1%
Cc1ccc(C(C)N(C)C(=O)c2ccc(=O)n(C)c2)s1 (stereo unspecified) | -4.27%
COc1ccc(-c2nnc(C(C)N3CCOCC3)o2)cc1 (stereo unspecified) | -10.4%
CC1CN(Cc2cccc(CNC3CCCC3)c2)CCO1 (stereo unspecified) | 3.06%
Cc1noc(C(C)N2CCN(Cc3noc(C4CC4)n3)CC2)n1 (stereo unspecified) | 0.973%
CCCN(CCC)C(=O)CN1CCCC1C(=O)N(C)C (stereo unspecified) | 7.42%
COC(=O)C(CNC(=O)Nc1nncs1)Cc1ccc(F)cc1 (stereo unspecified) | 0.571%
O=C(CN(Cc1cccs1)c1ccc(F)cc1)NC1CCOCC1 | 13.5%
CC(c1ccccn1)N(C)C(=O)CN1CCN(c2ccccn2)CC1 (stereo unspecified) | 5.1%
NC(=O)N1CCCC(C(=O)Nc2cccc(Cl)c2)C1 (stereo unspecified) | 8.16%
CC(C)Cc1noc(CC2CCS(=O)(=O)C2)n1 (stereo unspecified) | 3.03%
COc1cc(OC)cc(N2CCC(NCc3cccs3)C2=O)c1 (stereo unspecified) | 4.63%
CC(C)(C)C(=O)NCc1nccn1CCc1ccccc1 | 3.75%
CC(C)c1nc(C(=O)N2CCOCC2CC(=O)c2ccco2)cs1 (stereo unspecified) | -7.58%
Cc1nn(C)c(C)c1NC(=O)CNc1cc(C(F)(F)F)ccc1F | 13.4%
Cc1nn(C)c(C)c1CCC(=O)OCC(=O)N1CCc2sccc2C1 | 0.927%
Cc1nn(C)c(C)c1C(=O)NCc1cccnc1OC1CCCC1 | -0.171%
c1ccc(OCCN2CCC(n3cncn3)CC2)cc1 | -20.7%
Cc1noc(C)c1CC(=O)Nc1ccn(CC(N)=O)n1 | 9.86%
CCc1nc(CC)n(CC(=O)NCc2ccccc2C)n1 | 15.2%
CN(CC(=O)NC1CC1)C(=O)c1csc(Br)c1 | -0.872%
CC(C#N)(NC(=O)Cn1cc(I)cn1)C1CC1 (stereo unspecified) | 15.2%

SMILES | cytotoxicity at 10 µM
c1ccc2[nH]c(C3CCN(Cc4nc(C5CC5)no4)CC3)cc2c1 | 9.02%
CCS(=O)(=O)N1Cc2nccn2CC(Cn2cccn2)C1 (stereo unspecified) | 10.7%
CC(=O)N1CCC2(CC1)CN(CC1CC1)c1ccc(F)cc12 | -113%
CC(=O)N1CCO[C@@H]2CN(S(=O)(=O)C3CC3)CC[C@@H]2C1 | -112%
CCO[C@@H]1CCN(C(=O)c2cscn2)[C@@H]1Cc1cnn(C)c1 | 4.84%
CC(=O)NC(C)C1=CCCN(Cc2ccc(C(=O)O)cc2)C1 (stereo unspecified) | -12.1%
COc1ccccc1CC(=O)N(CCN1CCOCC1)Cc1ccco1 | 2.91%
COC1CCN(S(=O)(=O)N2C[C@H](c3ccccc3)[C@@H](N)C2)CC1 | 11.8%
Cc1nc(CN2CCC3(CCCO3)CCC2=O)no1 (stereo unspecified) | -0.452%
COc1cccc2c1OCC(C(=O)NCCCn1nc(C)c(Cl)c1C)C2 (stereo unspecified) | -4.12%
O=c1c2sccc2ncn1Cc1cc(C2CC2)[nH]n1 | 0.463%
Cc1cc(C)c(C(=O)NC(c2nnc3n2CCNCC3)C(C)C)c(C)c1 (stereo unspecified) | -7.01%
Cc1nn(C)c2nc(N3CCN(Cc4nccn4C)CC3)sc12 | -4.66%
CC(c1ccccn1)N(C)Cc1ccc(-n2ccnc2)cc1 (stereo unspecified) | -0.452%
Cc1cc(N2CCCN(c3nc(C)nc(C)c3C)CC2)ccn1 | -13.1%
Cc1cc(C)cc(CN2CCN(Cc3ccc4nonc4c3)CC2=O)c1 | 0.403%
COc1ccc2c(C)nc(N3C[C@@H](C)O[C@@H](C)C3)nc2c1 | 6.77%
CN1CCC2(CCCN(S(=O)(=O)c3ccc(-c4cnco4)s3)C2)C1 (stereo unspecified) | -7.56%
Cn1c(Cn2ncc(N3CCCC3)cc2=O)nc2ccccc21 | 5.65%
CN(CCCc1cnn(C)c1)C(=O)C1CCCN(C2CCCC2)C1 (stereo unspecified) | -7.17%
Cc1c(-c2ccccc2)ncn1CC(c1cccnc1)N1CCOCC1 (stereo unspecified) | 2.11%
CCN1CCN(C(=O)CCC2CCN(C(C)CSC)CC2)CC1 (stereo unspecified) | -0.0154%
O=C1N(Cc2ccc(F)c(F)c2)CCCC12CCN(C1CCCC1)C2 (stereo unspecified) | -2.8%

SMILES | cytotoxicity at 10 µM
CCn1nc(C(C)C)cc1C(=O)NCc1nc2ccc(OC)cc2[nH]1 | 4.28%
CCC(CO)N(Cc1ccsc1)Cc1ccccc1C#N (stereo unspecified) | 9.64%
COCC(=O)N(Cc1cccnc1)CC1CCCN(C2CCCCC2)C1 (stereo unspecified) | 1.72%
CC(=O)N[C@@H]1CN(Cc2oc3ccccc3c2C)C[C@H]1c1ccc(C)o1 | -12.3%
O=C(NCC(F)F)c1ccc(S(=O)(=O)N2CCCC(O)C2)cc1 (stereo unspecified) | 1.29%
C/C(=C\c1ccco1)CN(C)C(C)c1ccccn1 (stereo unspecified) | -3.49%
CN1CC(c2ccccc2)CC12CCN(C(=O)c1ccc(Cl)cc1)CC2 (stereo unspecified) | -2.72%
CN(CCNc1ncc2c(n1)CCN2c1ccccc1)S(C)(=O)=O | 0.557%
Cc1nc(NC(=O)N2CCCC(N(C)C)C2)nn1C (stereo unspecified) | -9.4%
Nc1cc(C(=O)NCC2CCN(CCc3ccccc3)C2)ccn1 (stereo unspecified) | -5.47%
COc1ccccc1OCc1cc(C(=O)N2CCN(C(C)=O)CC2)n[nH]1 | -2.59%
Cc1ncc(CN2CCCC2c2ccc(C(=O)NCc3ccoc3)s2)s1 (stereo unspecified) | -1.06%
Cc1nc(C2CCN(C(=O)c3ccc(=O)n(C)c3)CC2)c2sccn12 | -5.38%
O=C1COc2cc(C(=O)NS(=O)(=O)c3cc(Cl)ccc3Cl)ccc2N1 | -7.96%
COc1ccc(C2CCCN2Cc2ccc(S(=O)(=O)N(C)C)o2)cc1 (stereo unspecified) | -5%
CCNc1cc2c(nn1)CCN(C(=O)Cc1ccc(C)s1)C2 | -0.375%
Cn1cc(CCNCc2cc(Br)c3c(c2)OCO3)cn1 | -18%
CC1CCCN(S(=O)(=O)NCc2ccccc2Cn2cncn2)C1 (stereo unspecified) | 1.55%
Cc1cnn(CCC(=O)N2CCCN(c3ccccc3C#N)CC2)c1 | -2.85%
CN1CCCc2cc(CNC(=O)c3ccc(-n4cnnc4)cc3)ccc21 | -4.9%
O=C(NCCNc1ccc(C(F)(F)F)cn1)c1cc(Cl)ccc1F | -8.27%
COc1c(C2CCCN2C(=O)c2ccc(O)nc2)c(C)nn1C (stereo unspecified) | 2.63%
Cc1nc2ccccc2nc1CN1CCCCC1Cn1cncn1 (stereo unspecified) | -7.36%

SMILES | cytotoxicity at 10 µM
Cc1cc(C[S+]([O-])CC(=O)NCc2cccs2)no1 (stereo unspecified) | -12.3%
Cc1ccc(NC2CCN(C(=O)c3cccn3C)CC2)nn1 | -3.76%
COc1cc(CNC2CCc3nc(C)nn3C2)cc2c1OCCO2 (stereo unspecified) | -9.16%
Cc1nccn1C1CCCN(C(=O)c2ccc(N(C)C)nc2)C1 (stereo unspecified) | -7.62%
O=S(=O)(N(Cc1ccccn1)C1CC1)N1CCCC1c1ccco1 (stereo unspecified) | -3.73%
Cc1cnn(CC2CCCCN2Cc2nnc(-c3ccco3)o2)c1 (stereo unspecified) | -10.4%
Cc1cc(C(=O)O)cc(S(=O)(=O)Nc2ccc3c(c2)OCO3)c1C | 0.89%
COc1cc(C)nc(N2CCN(C(=O)CNC(C)(C)C)CC2)n1 | -7.67%
CN(C)c1cc(CNC(=O)c2ccc(F)cc2F)ccn1 | -4.82%
CC(C)C(=O)N1C[C@H]2CCCN[C@H]2C1 | 1.55%
C[C@@H]1CN(Cc2cccnc2)C[C@]12CCN(CCN1CCCC1)C2=O | -6.04%
Cc1cccc(CN2CCC3(CC2)NC(=O)CC3c2ccccc2)n1 (stereo unspecified) | -0.508%
Cc1cc(S(=O)(=O)NC(C)(C)CN)c(F)cc1F | 4.87%
Cc1cc(F)c(S(=O)(=O)NCC(C)(C)N)cc1F | 6.65%
Cc1ccc(CN2CCc3nnc(CN4CCCC4=O)n3CC2)s1 | 1.02%
Cc1noc(C)c1CN1CC[C@H]2OCC[C@@]2(C(=O)N2CCCO2)C1 | 1.59%
CN(C)C(=O)N1CCO[C@@H]2CC(COCc3cccnc3)C[C@H]21 (stereo partly specified) | 8.61%
O=C(Nc1ccccc1)N1CCn2nnc(COc3cccnc3)c2C1 | -2.03%
Cn1cccc1C(=O)N1CCC2(CCN(C(=O)c3cccnc3)C2)CC1 | -102%

Reference: ChEMBL document CHEMBL4513216, “Probing the Open Global Health Chemical Diversity Library for Multistage-Active Starting Points for Next-Generation Antimalarials” (ACS Infect Dis, 2020)
